As usually defined, the IC50 is the concentration that inhibits the measured activity by half. Read a high IC50 as weaker potency. What is called Tmax is the time at which the peak concentration occurs.

Calls of active or inactive are those of the source. The rule behind the calls is not given here. Some results are limits rather than exact numbers.

A short description of data set [1]: Inhibition of LPS stimulated IL-1beta in human mococyte-derived macrophages cells preincubated for 2 hrs followed by LPS stimulation and measured after 6 hrs by ELISA. Conditions: Macrophage. The data set is classed as functional. An outline of the steps:
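Human monocyte-derived macrophages stimulated with LPS; IL-1β secretion measured over 10 concentrations per compound, N = 2, to compute individual IC50 values; dexamethasone run in parallel as reference. Z-score reported.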
A general note: An ELISA detects its analyte on a solid surface through an enzyme-linked reagent.

Data set [2] concerns Macrophage. In words: Inhibition of LPS stimulated IL-8 in human mococyte-derived macrophages cells at 1 uM preincubated for 2 hrs followed by LPS stimulation and measured after 6 hrs by ELISA. The data set is classed as functional. The note with it: time 8.0 hrs.
The subject of data set [3] is Macrophage. The data set is described as follows: Inhibition of LPS stimulated IL-4 in human mococyte-derived macrophages cells at 1 uM preincubated for 2 hrs followed by LPS stimulation and measured after 6 hrs by ELISA. The data set is classed as functional. The note with it: time 8.0 hrs.
The nature of data set [4]: Elimination half life in Wistar rat 65 mg/kg, po administered as single dose. The data set is classed as ADME, organism-based. Conditions: in vivo, read-out: beta t1/2 (converted). An outline of the steps: (§1)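 Female Wistar rats, 8 weeks old, given a single oral 65 mg/kg dose in PEG400/Kolliphor HS 15 (70/30 v/v); plasma drug levels sampled over time (N = 9). Tmax taken from the curve; two-compartment fit with first-order terminal elimination gave distribution and elimination half-lives.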

Data set [5] addresses T1, Mitogen-activated protein kinase 14 (Homo sapiens, UniProt Q16539). The data set is described as follows: Binding affinity to p38 alpha MAPK (unknown origin) assessed as association constant by surface plasmon resonance imaging.
A short description of data set [6]: Half life in Wistar rat 65 mg/kg, po administered as single dose. The data set is classed as ADME, organism-based. Conditions: in vivo. An outline of the steps:
as §1

Data set [7] concerns Mus musculus. In words: Anti-inflammatory activity in po dosed Balb/c mouse assessed as inhibition of stimulated IL-1beta secretion in liver after 4 hrs by ELISA. Conditions: dose 10-20 mg/kg. It counts as functional, organism-based.
In data set [8] the test system is Mus musculus. In words: Anti-inflammatory activity in po dosed Balb/c mouse assessed as inhibition of stimulated IL-1beta secretion in brain after 4 hrs by ELISA. The data set is classed as functional, organism-based. Conditions: dose 10-20 mg/kg.
Data set [9] has as its system Macrophage. The data set is described as follows: Inhibition of LPS stimulated IL-2 in human mococyte-derived macrophages cells at 1 uM preincubated for 2 hrs followed by LPS stimulation and measured after 6 hrs by ELISA. Conditions: time 8.0 hrs. It counts as functional.
Data set [10] can be described thus: Tmax in Wistar rat at 65 mg/kg, po administered as single dose. The data set is classed as ADME, organism-based. The note with it: in vivo. An outline of the steps:
as §1

The test system of data set [11] is Mus musculus. In words: Anti-inflammatory activity in Balb/c mouse assessed as inhibition of stimulated IL-1beta secretion in plasma at 10 mg/kg, po after 4 hrs by ELISA. It counts as functional, organism-based. An outline of the steps: (§2)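 Male BALB/c mice dosed orally with 10 or 20 mg/kg compound (DMSO stock, then 5% TPGS in PBS), vehicle controls. LPS O111:B4 0.33 mg/kg i.p. in saline given 2 h after treatment. Blood drawn retro-orbitally into heparin tubes 4 h post-LPS; plasma IL-1β by ELISA read at 450 nm.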

Data set [12] has as its system Mus musculus. The data set is described as follows: Anti-inflammatory activity in Balb/c mouse assessed as inhibition of stimulated IL-1beta secretion in plasma at 20 mg/kg, po after 4 hrs by ELISA. The data set is classed as functional, organism-based. An outline of the steps:
as §2

The test system of data set [13] is Mus musculus. The data set is described as follows: Anti-inflammatory activity in po dosed Balb/c mouse assessed as inhibition of stimulated IL-1beta secretion in lung after 4 hrs by ELISA. The data set is classed as functional, organism-based. The note with it: dose 10-20 mg/kg.
Data set [14] deals with Macrophage. The data set is described as follows: Inhibition of LPS stimulated GM-CSF in human mococyte-derived macrophages cells at 1 uM preincubated for 2 hrs followed by LPS stimulation and measured after 6 hrs by ELISA. The data set is classed as functional. Conditions: time 8.0 hrs.
Data set [15] deals with T1, Mitogen-activated protein kinase 14. In words: Binding affinity to p38 alpha MAPK (unknown origin) assessed as dissociation rate constant by surface plasmon resonance imaging.
Data set [16] has as its system Macrophage. In words: Inhibition of LPS stimulated IL-6 in human mococyte-derived macrophages cells at 1 uM preincubated for 2 hrs followed by LPS stimulation and measured after 6 hrs by ELISA. The data set is classed as functional. The note with it: time 8.0 hrs.

T1 sequence (Q16539 whole entry): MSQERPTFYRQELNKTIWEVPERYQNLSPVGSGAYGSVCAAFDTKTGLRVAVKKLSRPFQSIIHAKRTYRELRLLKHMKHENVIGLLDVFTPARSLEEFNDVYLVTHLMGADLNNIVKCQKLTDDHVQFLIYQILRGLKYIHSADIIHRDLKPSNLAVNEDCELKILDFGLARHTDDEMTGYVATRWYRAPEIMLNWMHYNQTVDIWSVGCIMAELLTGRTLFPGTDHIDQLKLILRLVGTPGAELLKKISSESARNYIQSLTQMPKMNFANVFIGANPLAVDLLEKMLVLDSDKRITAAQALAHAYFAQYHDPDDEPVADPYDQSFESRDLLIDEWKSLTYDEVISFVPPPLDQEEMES

`CCOc1ccc(Oc2cc(S(=O)(=O)N(C)C)cnc2N2CCC(Oc3ccc(Cl)nn3)CC2)cc1` yielded an IC50 in data set [1] of 1.1 µM.

In [1], `CN(C)S(=O)(=O)c1cnc(N2CCC(Oc3ccc(Cl)cc3)CC2)c(-c2ccc3c(c2)CCO3)c1` returned a 50% inhibitory concentration (IC50) of 0.027 µM.

`CCCOc1ccc(Nc2cc(S(=O)(=O)N(C)C)cnc2N2CCC(Oc3ccc(Cl)cc3)CC2)cc1` displayed an IC50 in [1] greater than 10 µM.

`CCOc1ccc(Oc2cc(S(=O)(=O)N(C)C)cnc2N2CCN(Cc3ccc(Cl)cc3)CC2)cc1` showed a half-maximal inhibitory concentration (IC50) in data set [1] greater than 10 µM.

In the case of `CN(C)S(=O)(=O)c1cnc(N2CCC(Oc3ccc(Cl)cc3)CC2)c(Nc2ccc3c(c2)OCO3)c1`, in [1], 0.121 µM corresponded to half-maximal inhibition (IC50).

`CCC(=O)c1ccc(Nc2cc(S(=O)(=O)N(C)C)cnc2N2CCC(Oc3ccc(Cl)cc3)CC2)cc1`: in data set [1], the IC50 was greater than 10 µM.

Consider `CN(C)S(=O)(=O)c1cnc(N2CCC(Oc3ccc(Cl)cc3)CC2)c(Oc2ccc3c(c2)CCO3)c1`, for which half-maximal inhibition in data set [1] (IC50) required 0.028 µM.

As for `CN(C)S(=O)(=O)c1cnc(N2CCC(Oc3ccc(Cl)cc3)CC2)c(Oc2ccc(OCCO)cc2)c1`, the half-inhibitory concentration (IC50) in data set [1] is greater than 10 µM.

Take `CCOc1ccc(Oc2cc(S(=O)(=O)N(C)C)cnc2N2CCC(Oc3ccc(Cl)cc3)CC2)cc1`: the inhibition result in [2], in data set [3], in [9], in [14] and in data set [16] was “Active” throughout. For the same compound, the figures for the half-life in data set [4] and in data set [6] were 9 h and 2.1 h, respectively. Also, half-maximal inhibition in [1] (IC50) required 0.028 µM. Also, the Ka in data set [5] is 2.08 10^4/M/s. For the same compound, the Activity entry in data set [7], in data set [8] and in data set [13] was “Dose-Dependent Effect” each time. In [10], the Tmax was found to be 1 h. Also, the outcome in data set [11] and in [12] was Active. Also, the koff in data set [15] is 2.48 10^-4/s.

On to `CN(C)S(=O)(=O)c1cnc(N2CCC(Oc3ccc(Cl)cc3)CC2)c(Nc2ccc3c(c2)CCO3)c1`, for which the IC50 in data set [1] was 0.029 µM.

`CCOc1ccc(Oc2cc(S(=O)(=O)N(C)C)cnc2N2CCC(Oc3ccc(Cl)nc3)CC2)cc1` returned an IC50 in data set [1] of 4 µM.

In data set [1], `CN(C)S(=O)(=O)c1cnc(N2CCC(Oc3ccc(Cl)cc3)CC2)c(Nc2ccc3oc(CO)cc3c2)c1` came in with an IC50 of 0.0128 µM.

Consider `CCOc1ccc(Oc2cc(S(=O)(=O)N(C)C)cnc2N2CCN(Cc3ccc(Cl)nc3)CC2)cc1`, for which the IC50 in [1] was greater than 10 µM.

For `CCOc1ccc(Nc2cc(S(=O)(=O)N(C)C)cnc2N2CCC(Oc3ccc(Cl)cc3)CC2)cc1`, the IC50 in data set [1] is greater than 10 µM.

The compound `CCOc1ccc(Oc2cc(S(=O)(=O)N(C)C)cnc2N2CCC(Oc3ccc(C(N)=O)nc3)CC2)cc1` yielded a 50% inhibitory concentration (IC50) in data set [1] of 0.337 µM.

Regarding `CCC(=O)c1ccc(-c2cc(S(=O)(=O)N(C)C)cnc2N2CCC(Oc3ccc(Cl)cc3)CC2)cc1`, the IC50 in data set [1] is greater than 10 µM.

(Values after ChEMBL document CHEMBL4840310, “Discovery of novel 2,3,5-trisubstituted pyridine analogs as potent inhibitors of IL-1β via modulation of the p38 MAPK signaling pathway” (Eur J Med Chem, 2021).)
